Activity and MRT last data for one molecule are collected here from ChEMBL document CHEMBL4229344 (Eur J Med Chem, 2018).

Data set [1] has as its system Tyrosine-protein kinase ABL1 (Homo sapiens), P00519 [F317L]. Nature of the data set: Binding affinity to human phosphorylated ABL1 F317L mutant (S229 to K512 residues) expressed in mammalian expression system assessed as residual binding level at 1 uM by Kinomescan method relative to control. The essentials: (§1)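 Single-concentration (1 μM) competition-binding screen run by KINOMEscan against a panel of 468 purified kinases and mutants. The read-out is the relative binding activity of the test compound to each kinase.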

For data set [2], the target named is Bone morphogenetic protein receptor type-1B (Homo sapiens) (UniProt O00238). Nature of the data set: Binding affinity to wild-type human partial length BMPR1B (D178 to L502 residues) expressed in mammalian expression system assessed as residual binding level at 1 uM by Kinomescan method relative to control. The essentials:
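Single-concentration KINOMEscan (DiscoverX) binding screen at 1 μM against a panel of 468 purified kinases and mutants. The read-out is binding relative to control.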

Data set [3] has as its target Mitotic checkpoint serine/threonine-protein kinase BUB1 (Homo sapiens) (UniProt O43683). Nature of the data set: Binding affinity to wild-type human partial length BUB1 (Q724 to K1085 residues) expressed in mammalian expression system assessed as residual binding level at 1 uM by Kinomescan method relative to control.
Data set [4] addresses Ephrin type-A receptor 2 (Homo sapiens) (UniProt P29317). Put plainly: Binding affinity to wild-type human partial length EPHA2 (T593 to V891 residues) expressed in bacterial expression system assessed as residual binding level at 1 uM by Kinomescan method relative to control.
Data set [5] concerns the target Ephrin type-B receptor 1 (Homo sapiens) (UniProt P54762). Nature of the data set: Binding affinity to wild-type human partial length EPHB1 (P589 to T911 residues) expressed in bacterial expression system assessed as residual binding level at 1 uM by Kinomescan method relative to control.
In data set [6] the test system is Receptor-type tyrosine-protein kinase FLT3 (Homo sapiens), P36888 [D835Y]. Put plainly: Binding affinity to human partial length FLT3 D835Y mutant (Q580 to Y969 residues) expressed in bacterial expression system assessed as residual binding level at 1 uM by Kinomescan method relative to control. The essentials:
(§2)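 Kinome-wide single-concentration binding screen (KINOMEscan) at 1 μM against a panel of 468 purified kinases and mutants. Read-out is relative binding of each kinase compared with control. Selectivity across the panel was summarised as an S(10) score.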

For data set [7], the target named is G protein-coupled receptor kinase 3 (Homo sapiens) (UniProt P35626). Put plainly: Binding affinity to wild-type human full length GRK3 (M1 to L688 residues) expressed in mammalian expression system assessed as residual binding level at 1 uM by Kinomescan method relative to control. The essentials: as §1
The target of data set [8] is Homeodomain-interacting protein kinase 1 (Homo sapiens) (UniProt Q86Z02). Put plainly: Binding affinity to wild-type human partial length HIPK1 (M146 to I555 residues) expressed in mammalian expression system assessed as residual binding level at 1 uM by Kinomescan method relative to control. The essentials:
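Kinome-wide competition binding screen against a panel of 468 purified kinases/mutants, with the test compound at a single concentration of 1 μM. Read-out is the relative binding activity of each kinase in the presence of compound.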

The target in data set [9] is Inhibitor of nuclear factor kappa-B kinase subunit epsilon (Homo sapiens) (UniProt Q14164). Nature of the data set: Binding affinity to wild-type human full length IKK-epsilon (M1 to V716 residues) expressed in mammalian expression system assessed as residual binding level at 1 uM by Kinomescan method relative to control. The essentials: as §1
The target of data set [10] is Interleukin-1 receptor-associated kinase 1 (Homo sapiens) (UniProt P51617). Put plainly: Binding affinity to wild-type human partial length IRAK1 (R194 to S712 residues) expressed in mammalian expression system assessed as residual binding level at 1 uM by Kinomescan method relative to control.
The target in data set [11] is LIM domain kinase 2 (Homo sapiens) (UniProt P53671). Put plainly: Binding affinity to wild-type human full length LIMK2 (M1 to P638 residues) expressed in bacterial expression system assessed as residual binding level at 1 uM by Kinomescan method relative to control. The gist of the method:
as §1

Data set [12] concerns the target Leucine-rich repeat serine/threonine-protein kinase 2 (Homo sapiens) (UniProt Q5S007). Put plainly: Binding affinity to wild-type human partial length LRRK2 (H970 to E2527 residues) expressed in mammalian expression system assessed as residual binding level at 1 uM by Kinomescan method relative to control.
Data set [13] addresses Mitogen-activated protein kinase kinase kinase kinase 5 (Homo sapiens) (UniProt Q9Y4K4). Put plainly: Binding affinity to wild-type human partial length MAP4K5 (M1 to P297 residues) expressed in bacterial expression system assessed as residual binding level at 1 uM by Kinomescan method relative to control.
Data set [14] concerns the target MAP/microtubule affinity-regulating kinase 4 (Homo sapiens) (UniProt Q96L34). Put plainly: Binding affinity to wild-type human partial length MARK4 (K29 to G340 residues) expressed in bacterial expression system assessed as residual binding level at 1 uM by Kinomescan method relative to control.
For data set [15], the system named is Phosphatidylinositol 4,5-bisphosphate 3-kinase catalytic subunit alpha isoform (Homo sapiens), P42336 [E542K]. Nature of the data set: Binding affinity to human partial length PIK3CA E542K mutant (R108 to N1068 residues) expressed in mammalian expression system assessed as residual binding level at 1 uM by Kinomescan method relative to control. The gist of the method: as §2

Data set [16] concerns the target cAMP-dependent protein kinase catalytic subunit PRKX (Homo sapiens) (UniProt P51817). Nature of the data set: Binding affinity to wild-type human partial length PRKX (M1 to F358 residues) expressed in bacterial expression system assessed as residual binding level at 1 uM by Kinomescan method relative to control. The gist of the method: (§3)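 KINOMEscan competition binding against a panel of 468 purified kinases/mutants, compound tested at 1 μM; readout is relative binding activity versus control.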

Data set [17] has as its target Ribosomal protein S6 kinase alpha-2 (Homo sapiens) (UniProt Q15349). Nature of the data set: Binding affinity to wild-type human partial length N-terminal RSK3 kinase domain 1 (M1 to Q385 residues) expressed in bacterial expression system assessed as residual binding level at 1 uM by Kinomescan method relative to control.
The target of data set [18] is Mitogen-activated protein kinase kinase kinase 7 (Homo sapiens) (UniProt O43318). Put plainly: Binding affinity to wild-type human partial length TAK1 (M1 to Q303 residues) expressed in mammalian expression system assessed as residual binding level at 1 uM by Kinomescan method relative to control. The gist of the method: as §3
For data set [19], the target named is Tyrosine-protein kinase Tec (Homo sapiens) (UniProt P42680). Put plainly: Binding affinity to wild-type human partial length TEC (L341 to D620 residues) expressed in bacterial expression system assessed as residual binding level at 1 uM by Kinomescan method relative to control.
In data set [20] the target is Serine/threonine-protein kinase ULK3 (Homo sapiens) (UniProt Q6PHR2). Put plainly: Binding affinity to wild-type human partial length ULK3 (M1 to Q290 residues) expressed in mammalian expression system assessed as residual binding level at 1 uM by Kinomescan method relative to control.
Data set [21] addresses Mitogen-activated protein kinase kinase kinase 20 (Homo sapiens) (UniProt Q9NYL2). Nature of the data set: Binding affinity to wild-type human partial length ZAK (M1 to L331 residues) expressed in bacterial expression system assessed as residual binding level at 1 uM by Kinomescan method relative to control.
Data set [22] can be described thus: MRT (0 to t) in Sprague-Dawley rat at 1 mg/kg, iv. Particulars: in vivo. The class given is ADME, organism-based.

What is called MRT last is a mean duration of stay, worked out from the concentration-time curve.

Sequence of LIM domain kinase 2 (Homo sapiens) (P53671 whole entry, looked up, the tested form may be a part): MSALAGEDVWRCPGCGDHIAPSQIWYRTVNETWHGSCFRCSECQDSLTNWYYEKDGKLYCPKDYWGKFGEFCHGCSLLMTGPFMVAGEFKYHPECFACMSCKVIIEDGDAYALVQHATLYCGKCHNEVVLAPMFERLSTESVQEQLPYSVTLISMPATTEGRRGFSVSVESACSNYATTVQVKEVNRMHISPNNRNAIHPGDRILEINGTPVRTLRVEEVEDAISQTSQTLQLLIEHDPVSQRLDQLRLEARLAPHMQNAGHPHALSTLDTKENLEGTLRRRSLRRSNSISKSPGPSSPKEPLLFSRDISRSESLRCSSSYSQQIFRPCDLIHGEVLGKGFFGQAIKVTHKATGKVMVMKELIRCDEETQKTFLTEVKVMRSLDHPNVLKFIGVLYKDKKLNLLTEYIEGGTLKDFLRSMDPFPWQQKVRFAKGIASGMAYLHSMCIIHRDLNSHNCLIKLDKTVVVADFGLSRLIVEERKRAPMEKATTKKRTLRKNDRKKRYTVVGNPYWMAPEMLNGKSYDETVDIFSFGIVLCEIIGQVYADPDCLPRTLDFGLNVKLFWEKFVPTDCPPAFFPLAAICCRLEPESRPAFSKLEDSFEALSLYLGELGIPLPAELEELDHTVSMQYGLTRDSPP
Sequence of Leucine-rich repeat serine/threonine-protein kinase 2 (Homo sapiens) (Q5S007 whole entry, the tested form may be a part): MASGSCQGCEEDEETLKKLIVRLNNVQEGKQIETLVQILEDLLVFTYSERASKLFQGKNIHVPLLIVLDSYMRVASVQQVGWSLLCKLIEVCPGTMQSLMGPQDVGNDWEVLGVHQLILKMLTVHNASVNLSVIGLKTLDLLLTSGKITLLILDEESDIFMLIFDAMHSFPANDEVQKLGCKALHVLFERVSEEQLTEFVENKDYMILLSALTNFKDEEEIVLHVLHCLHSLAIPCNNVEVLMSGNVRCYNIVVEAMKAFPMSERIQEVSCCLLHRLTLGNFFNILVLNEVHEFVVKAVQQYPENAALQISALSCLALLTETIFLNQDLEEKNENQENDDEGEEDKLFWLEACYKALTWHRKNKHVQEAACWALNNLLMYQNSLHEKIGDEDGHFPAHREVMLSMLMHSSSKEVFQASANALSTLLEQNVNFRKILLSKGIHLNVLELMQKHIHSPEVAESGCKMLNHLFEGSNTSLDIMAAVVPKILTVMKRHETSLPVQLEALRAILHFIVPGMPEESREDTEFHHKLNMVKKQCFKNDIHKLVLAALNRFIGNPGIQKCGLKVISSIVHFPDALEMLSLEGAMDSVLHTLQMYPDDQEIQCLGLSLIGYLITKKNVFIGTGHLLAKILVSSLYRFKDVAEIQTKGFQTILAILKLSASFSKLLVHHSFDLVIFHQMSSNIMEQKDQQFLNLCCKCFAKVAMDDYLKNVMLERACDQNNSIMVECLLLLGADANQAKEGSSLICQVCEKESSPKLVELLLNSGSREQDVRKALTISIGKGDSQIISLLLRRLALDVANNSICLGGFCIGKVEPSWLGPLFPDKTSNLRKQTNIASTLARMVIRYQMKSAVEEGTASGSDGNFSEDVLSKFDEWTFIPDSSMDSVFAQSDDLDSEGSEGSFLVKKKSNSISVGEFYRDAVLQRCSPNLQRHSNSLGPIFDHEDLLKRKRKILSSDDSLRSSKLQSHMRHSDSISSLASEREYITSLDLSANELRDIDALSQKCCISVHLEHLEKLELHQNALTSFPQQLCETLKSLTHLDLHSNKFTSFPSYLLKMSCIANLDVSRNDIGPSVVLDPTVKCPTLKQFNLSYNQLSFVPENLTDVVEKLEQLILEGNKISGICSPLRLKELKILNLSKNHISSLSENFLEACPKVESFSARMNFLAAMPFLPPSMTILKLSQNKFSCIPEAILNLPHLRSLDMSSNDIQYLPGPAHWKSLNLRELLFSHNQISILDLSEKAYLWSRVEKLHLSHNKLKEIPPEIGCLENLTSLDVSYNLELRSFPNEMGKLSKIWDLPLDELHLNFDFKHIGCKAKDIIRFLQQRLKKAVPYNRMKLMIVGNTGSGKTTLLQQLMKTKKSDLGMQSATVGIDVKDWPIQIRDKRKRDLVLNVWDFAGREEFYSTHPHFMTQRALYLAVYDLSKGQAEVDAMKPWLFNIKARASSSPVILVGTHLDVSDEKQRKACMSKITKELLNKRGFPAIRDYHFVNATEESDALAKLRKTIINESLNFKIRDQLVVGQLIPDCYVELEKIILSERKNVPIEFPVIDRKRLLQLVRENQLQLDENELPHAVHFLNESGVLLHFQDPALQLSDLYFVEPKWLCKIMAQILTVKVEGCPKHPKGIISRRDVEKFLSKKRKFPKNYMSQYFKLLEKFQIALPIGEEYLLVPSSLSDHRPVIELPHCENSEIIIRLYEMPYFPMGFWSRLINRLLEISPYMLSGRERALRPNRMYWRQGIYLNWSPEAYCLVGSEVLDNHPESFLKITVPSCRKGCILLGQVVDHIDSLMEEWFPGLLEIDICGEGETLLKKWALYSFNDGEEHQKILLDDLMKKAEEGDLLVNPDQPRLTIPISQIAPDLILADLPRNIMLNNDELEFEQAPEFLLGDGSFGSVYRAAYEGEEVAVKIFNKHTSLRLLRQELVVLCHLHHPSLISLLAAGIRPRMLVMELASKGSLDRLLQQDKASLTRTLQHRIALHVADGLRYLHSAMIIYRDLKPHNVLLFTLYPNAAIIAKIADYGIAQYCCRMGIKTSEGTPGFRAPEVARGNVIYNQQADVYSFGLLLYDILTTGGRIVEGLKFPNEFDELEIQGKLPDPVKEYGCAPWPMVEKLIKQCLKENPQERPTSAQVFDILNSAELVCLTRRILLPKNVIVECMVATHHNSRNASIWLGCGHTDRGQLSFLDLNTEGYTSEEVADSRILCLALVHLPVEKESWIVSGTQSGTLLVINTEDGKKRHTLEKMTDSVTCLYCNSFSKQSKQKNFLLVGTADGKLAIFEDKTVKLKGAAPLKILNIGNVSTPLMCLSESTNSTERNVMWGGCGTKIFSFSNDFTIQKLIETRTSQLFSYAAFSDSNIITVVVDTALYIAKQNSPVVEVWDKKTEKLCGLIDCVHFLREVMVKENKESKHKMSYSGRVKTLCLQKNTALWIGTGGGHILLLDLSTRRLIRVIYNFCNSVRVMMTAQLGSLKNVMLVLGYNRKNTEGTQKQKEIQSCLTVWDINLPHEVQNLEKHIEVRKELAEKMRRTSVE
Sequence of Ephrin type-B receptor 1 (Homo sapiens) (P54762 whole entry, the tested form may be a part): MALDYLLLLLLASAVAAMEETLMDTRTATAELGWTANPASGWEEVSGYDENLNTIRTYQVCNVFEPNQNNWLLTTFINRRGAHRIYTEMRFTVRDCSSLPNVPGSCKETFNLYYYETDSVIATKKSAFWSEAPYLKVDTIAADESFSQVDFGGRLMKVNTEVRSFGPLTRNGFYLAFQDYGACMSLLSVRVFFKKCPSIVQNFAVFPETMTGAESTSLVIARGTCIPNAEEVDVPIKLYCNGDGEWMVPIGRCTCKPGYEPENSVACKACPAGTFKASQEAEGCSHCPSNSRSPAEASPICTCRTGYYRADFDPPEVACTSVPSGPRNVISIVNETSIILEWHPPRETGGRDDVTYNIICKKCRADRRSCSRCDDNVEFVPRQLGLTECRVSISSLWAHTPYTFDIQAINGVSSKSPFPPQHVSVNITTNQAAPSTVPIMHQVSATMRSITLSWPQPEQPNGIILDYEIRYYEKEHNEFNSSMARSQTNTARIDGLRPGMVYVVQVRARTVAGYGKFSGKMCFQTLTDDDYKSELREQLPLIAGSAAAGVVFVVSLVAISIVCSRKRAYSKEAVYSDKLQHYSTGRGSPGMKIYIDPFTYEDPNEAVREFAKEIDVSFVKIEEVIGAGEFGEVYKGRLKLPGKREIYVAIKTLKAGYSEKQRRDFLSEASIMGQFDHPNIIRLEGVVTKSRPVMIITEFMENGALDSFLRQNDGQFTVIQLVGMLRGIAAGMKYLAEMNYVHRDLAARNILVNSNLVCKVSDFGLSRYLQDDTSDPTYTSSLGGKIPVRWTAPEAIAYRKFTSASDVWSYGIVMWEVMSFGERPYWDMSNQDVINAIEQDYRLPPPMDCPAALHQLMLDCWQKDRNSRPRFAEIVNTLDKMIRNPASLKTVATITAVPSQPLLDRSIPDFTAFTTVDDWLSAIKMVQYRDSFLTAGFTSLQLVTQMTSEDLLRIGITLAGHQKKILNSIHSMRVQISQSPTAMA
Sequence of Interleukin-1 receptor-associated kinase 1 (Homo sapiens) (P51617 whole entry, looked up, the tested form may be a part): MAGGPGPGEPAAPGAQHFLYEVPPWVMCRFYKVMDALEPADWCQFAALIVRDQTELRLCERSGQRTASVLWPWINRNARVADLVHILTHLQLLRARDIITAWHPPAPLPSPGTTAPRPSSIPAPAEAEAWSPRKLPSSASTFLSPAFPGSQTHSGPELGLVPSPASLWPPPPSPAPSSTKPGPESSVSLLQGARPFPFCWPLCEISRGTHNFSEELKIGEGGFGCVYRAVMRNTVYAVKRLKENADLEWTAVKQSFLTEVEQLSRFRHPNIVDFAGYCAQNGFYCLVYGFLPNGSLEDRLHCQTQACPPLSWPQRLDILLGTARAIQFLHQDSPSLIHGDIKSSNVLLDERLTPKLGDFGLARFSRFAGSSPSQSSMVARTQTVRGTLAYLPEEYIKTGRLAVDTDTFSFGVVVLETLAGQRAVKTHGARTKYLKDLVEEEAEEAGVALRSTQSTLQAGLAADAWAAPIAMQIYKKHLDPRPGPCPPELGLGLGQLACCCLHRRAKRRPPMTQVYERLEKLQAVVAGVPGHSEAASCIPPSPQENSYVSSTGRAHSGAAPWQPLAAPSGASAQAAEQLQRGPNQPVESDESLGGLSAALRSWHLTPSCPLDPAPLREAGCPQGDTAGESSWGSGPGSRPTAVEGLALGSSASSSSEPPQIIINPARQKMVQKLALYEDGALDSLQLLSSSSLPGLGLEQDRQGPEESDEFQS

On to `Cc1ccc(NC(=O)c2ccc(CN(CCN(C)C)C(=O)c3cccnc3)cc2)cc1Nc1nccc(-c2cccnc2)n1`, for which the Activity in [1] is 87%; in data set [2], 95%; in data set [3], 100%; in data set [4] it was 100%; in data set [5], 100%; in data set [6], 95%. Moreover, the Activity was 98% in data set [7]; 79% in data set [8]; 100% in [9]; 98% in data set [10]; 100% in data set [11]; 100% in data set [12]. For the same molecule, the Activity in data set [13] amounted to 97%; in data set [14] it was 90%; in data set [15], 83%; in [16], 92%; in data set [17], 94%; in [18], 92%. Further, the Activity in [19] is 100%; in [20], 85%; in data set [21], 100%. The molecule further had a mean residence time (MRT last) in data set [22] of 53.5 min.
